In ChEMBL document CHEMBL1765069, “Decahydroquinoline amides as highly selective CB2 agonists: role of selectivity on in vivo efficacy in a rodent model of analgesia” (Bioorg Med Chem Lett, 2011):
“And” between values parts separate entries of the source, which are not always exact repeats. Equal entries are not always repeated.

Columns and labels:
[1] = target: T1, Cannabinoid receptor 2 (Homo sapiens, UniProt P34972); test: Agonist activity at human CB2 receptor expressed in CHOK1 cells assessed as inhibition of forskolin-induced cAMP production treated 15 mins before forskolin challenge measured after 1 hr by HTRF assay; assay type: functional, cell-based, CHO-K1
Procedure, shortened: (§1)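 CHO-K1 cells (1000 per well) expressing human or rat CB1 or CB2 were preincubated with compound for 15 min at room temperature. Forskolin was then added at its EC70 for 30 min at room temperature. cAMP was detected by HTRF (d2-cAMP plus anti-cAMP cryptate) after a final 1 h incubation at room temperature. Values are reported as IC50 with % Emax.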

[2] = target: T2, Cannabinoid receptor 1 (Homo sapiens, UniProt P21554); test: Agonist activity at human CB1 receptor expressed in CHOK1 cells assessed as inhibition of forskolin-induced cAMP production treated 15 mins before forskolin challenge measured after 1 hr by HTRF assay; assay type: functional, cell-based, CHO-K1; procedure, shortened: as §1
[3] = target: T1, Cannabinoid receptor 2; test: Agonist activity at human CB2 receptor expressed in CHOK1 cells assessed as inhibition of forskolin-induced cAMP production treated 15 mins before forskolin challenge measured after 1 hr by HTRF assay relative to control; assay type: functional, cell-based; conditions: CHO-K1
Procedure, shortened: (§2)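 CHO-K1 cells (1000 per well) expressing human or rat CB1 or CB2 were preincubated with compound at room temperature for 15 min. Forskolin at EC70 was then added for a further 30 min at room temperature. cAMP was read by HTRF (d2-cAMP plus anti-cAMP-cryptate, final 1 h at room temperature). IC50 and % Emax were reported.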

[4] = target: T2, Cannabinoid receptor 1; test: Agonist activity at human CB1 receptor expressed in CHOK1 cells assessed as inhibition of forskolin-induced cAMP production treated 15 mins before forskolin challenge measured after 1 hr by HTRF assay relative to control; assay type: functional, cell-based; conditions: CHO-K1; procedure, shortened: as §2

T1 sequence (P34972 whole entry): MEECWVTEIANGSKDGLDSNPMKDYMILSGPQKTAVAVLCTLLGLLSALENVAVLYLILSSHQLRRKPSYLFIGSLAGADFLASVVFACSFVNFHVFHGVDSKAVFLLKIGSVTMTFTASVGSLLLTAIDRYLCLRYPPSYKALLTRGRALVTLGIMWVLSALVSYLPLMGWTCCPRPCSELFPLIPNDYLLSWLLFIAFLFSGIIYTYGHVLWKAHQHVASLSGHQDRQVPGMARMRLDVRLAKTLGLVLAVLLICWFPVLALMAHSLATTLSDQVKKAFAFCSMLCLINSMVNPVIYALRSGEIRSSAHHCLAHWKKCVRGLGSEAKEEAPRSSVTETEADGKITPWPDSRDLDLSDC
T2 sequence (P21554 whole entry): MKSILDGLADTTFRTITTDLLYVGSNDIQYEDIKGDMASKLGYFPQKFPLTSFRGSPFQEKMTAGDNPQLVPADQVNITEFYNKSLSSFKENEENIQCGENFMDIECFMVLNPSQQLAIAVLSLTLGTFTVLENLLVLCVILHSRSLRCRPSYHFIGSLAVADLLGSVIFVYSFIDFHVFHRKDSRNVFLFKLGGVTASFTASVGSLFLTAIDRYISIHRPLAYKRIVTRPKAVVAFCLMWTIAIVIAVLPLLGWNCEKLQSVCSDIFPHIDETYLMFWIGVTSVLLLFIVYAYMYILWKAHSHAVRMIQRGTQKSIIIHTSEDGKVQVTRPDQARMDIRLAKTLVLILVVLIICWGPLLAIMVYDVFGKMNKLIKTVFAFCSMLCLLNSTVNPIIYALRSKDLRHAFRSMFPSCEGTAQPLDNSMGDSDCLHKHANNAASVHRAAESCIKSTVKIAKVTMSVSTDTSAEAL

IC50 [1] | IC50 [2] | Emax [3] | Emax [4] | SMILES
5220 nM and 597 nM | > 17000 nM | – | – | O=C(c1csc(-c2ccncc2)n1)N1CCC(O)(c2ccccc2)[C@@H]2CCCC[C@@H]21 (stereo not given in full) [listing 1 of 2 here]
45 nM | > 17000 nM | 99% | 14% | O=C(c1ccccc1)N1CC[C@](O)(c2ccccc2)[C@H]2CCCC[C@@H]21
4.2 nM | 4540 nM | 100% | 76% | O=C(c1ccccc1)N1CC[C@](O)(c2ccccc2)[C@H]2CCCC[C@H]21
0.14 nM | 312 nM | 90% | 79% | O=C(c1ccc(Cl)cc1)N1CC[C@](O)(c2ccccc2)[C@H]2CCCC[C@H]21
938 nM | – | 86% | – | O=C(c1ccccc1)N1CC[C@](O)(c2cccnc2)[C@H]2CCCC[C@@H]21
– | – | 77% and 89% | 10% and 3% | O=C(c1csc(-c2ccncc2)n1)N1CCC(O)(c2ccccc2)[C@@H]2CCCC[C@@H]21 (stereo not given in full) [listing 2 of 2 here]
11 nM | > 17000 nM | 102% | – | O=C(c1ccon1)N1CC[C@@](O)(c2ccccc2)[C@@H]2CCCC[C@@H]21 (racemic)
6.3 nM | > 17000 nM | 99% | – | O=C(c1ccncc1F)N1CC[C@@](O)(c2ccccc2)[C@@H]2CCCC[C@@H]21 (racemic)
124 nM | > 17000 nM | 100% | – | Cn1ccnc1C(=O)N1CC[C@@](O)(c2ccccc2)[C@@H]2CCCC[C@@H]21 (racemic)
6.1 nM | > 17000 nM | 99% | – | Cc1cccc(C(=O)N2CC[C@@](O)(c3ccccc3)[C@@H]3CCCC[C@@H]32)n1 (racemic)
282 nM | > 17000 nM | 101% | – | O=C(c1nnc[nH]1)N1CC[C@@](O)(c2ccccc2)[C@@H]2CCCC[C@@H]21 (racemic)
41 nM | > 17000 nM | 101% | – | O=C(c1cscn1)N1CC[C@@](O)(c2ccccc2)[C@@H]2CCCC[C@@H]21 (racemic)
140 nM | > 17000 nM | 103% | – | O=C(c1ccncn1)N1CC[C@@](O)(c2ccccc2)[C@@H]2CCCC[C@@H]21 (racemic)
– | – | 99% | – | Cc1ccc(C(=O)N2CC[C@@](O)(c3ccccc3)[C@@H]3CCCC[C@@H]32)cn1 (racemic)
0.55 nM | > 17000 nM | – | – | O=C(c1csc(-c2ccncc2)n1)N1CCC(O)(c2ccccc2)[C@@H]2CCCC[C@@H]21 (single isomer, unassigned; form 1) [listing 1 of 2 here]
– | – | 100% | 12% | O=C(c1csc(-c2ccncc2)n1)N1CCC(O)(c2ccccc2)[C@@H]2CCCC[C@@H]21 (single isomer, unassigned; form 1) [listing 2 of 2 here]
7.9 nM | > 17000 nM | – | – | O=C(c1csc(-c2ccncc2)n1)N1CCC(O)(c2ccccc2)[C@@H]2CCCC[C@@H]21 (single isomer, unassigned; form 2) [listing 1 of 2 here]
– | – | 98% | 18% | O=C(c1csc(-c2ccncc2)n1)N1CCC(O)(c2ccccc2)[C@@H]2CCCC[C@@H]21 (single isomer, unassigned; form 2) [listing 2 of 2 here]
388 nM | > 17000 nM | – | – | O=C(c1csc(-c2ccncc2)n1)N1CCC(O)(c2ccccc2)[C@@H]2CCCC[C@@H]21 (single isomer, unassigned; form 3) [listing 1 of 2 here]
– | – | 97% | 51% | O=C(c1csc(-c2ccncc2)n1)N1CCC(O)(c2ccccc2)[C@@H]2CCCC[C@@H]21 (single isomer, unassigned; form 3) [listing 2 of 2 here]
> 17000 nM | 930 nM | – | – | O=C(c1csc(-c2ccncc2)n1)N1CCC(O)(c2ccccc2)[C@@H]2CCCC[C@@H]21 (single isomer, unassigned; form 4) [listing 1 of 2 here]
– | – | 19% | 46% | O=C(c1csc(-c2ccncc2)n1)N1CCC(O)(c2ccccc2)[C@@H]2CCCC[C@@H]21 (single isomer, unassigned; form 4) [listing 2 of 2 here]

The next lines start with the molecule.

SMILES | IC50 [1] | IC50 [2] | Emax [3] | Emax [4]
O=C(c1ccc(Cl)cc1)N1CC[C@](O)(c2ccccc2)[C@H]2CCCC[C@@H]21 | 24 nM | 963 nM | 90% | 72%
O=C(c1ccc2ccccc2n1)N1CC[C@](O)(c2ccccc2)[C@H]2CCCC[C@@H]21 | 41 nM | 2020 nM | 98% | 84%
O=C(c1cccc2[nH]ccc12)N1CC[C@](O)(c2ccccc2)[C@H]2CCCC[C@@H]21 | 22 nM | > 17000 nM | 94% | 31%
O=C(c1cc(-c2ccccc2F)n[nH]1)N1CC[C@](O)(c2ccccc2)[C@H]2CCCC[C@@H]21 | 1290 nM | > 17000 nM | – | –
CN1CCC(C(=O)N2CC[C@](O)(c3ccccc3)[C@H]3CCCC[C@@H]32)C1 (stereo not given in full) | > 17000 nM | > 17000 nM | 34% | 34%
O=C(c1ccc2ccccc2n1)N1CC[C@](O)(c2ccccc2)[C@H]2CCCC[C@H]21 | 0.82 nM | 188 nM | 98% | 98%
CS(=O)(=O)c1ccc([C@@]2(O)CCN(C(=O)c3ccccc3)[C@H]3CCCC[C@@H]32)cc1 | 106 nM | – | 56% | –
COc1ccc([C@@]2(O)CCN(C(=O)c3ccccc3)[C@H]3CCCC[C@@H]32)cc1 | 358 nM | – | 66% | –
O=C(c1ccccc1)N1CC[C@](O)(c2ccc(Cl)cc2)[C@H]2CCCC[C@@H]21 | 155 nM | – | 88% | –
O=C(c1ccccc1)N1CC[C@](O)(c2cccc(Cl)c2)[C@H]2CCCC[C@@H]21 | 493 nM | – | 69% | –
N#Cc1cccc([C@@]2(O)CCN(C(=O)c3ccccc3)[C@H]3CCCC[C@@H]32)c1 | 1050 nM | – | 85% | –
CS(=O)(=O)c1cccc([C@@]2(O)CCN(C(=O)c3ccccc3)[C@H]3CCCC[C@@H]32)c1 | 338 nM | – | 52% | –
O=C(c1ccccc1)N1CC[C@](O)(c2cccc(C(F)(F)F)c2)[C@H]2CCCC[C@@H]21 | 810 nM | – | -16% | –
O=C(c1ccccc1)N1CC[C@](O)(c2ccccn2)[C@H]2CCCC[C@@H]21 | 1360 nM | – | 65% | –
O=C(c1cccc2[nH]ncc12)N1CCC(O)(c2ccccc2)[C@@H]2CCCC[C@@H]21 (stereo not given in full) [listing 1 of 2 here] | 4.9 nM | 4250 nM | – | –
O=C(c1cc(-c2ccccc2F)[nH]n1)N1CC[C@](O)(c2ccccc2)[C@H]2CCCC[C@@H]21 | – | – | 81% | 56%

SMILES | IC50 [1] | IC50 [2] | Emax [3] | Emax [4]
O=C(c1cccc2[nH]ncc12)N1CCC(O)(c2ccccc2)[C@@H]2CCCC[C@@H]21 (stereo not given in full) [listing 2 of 2 here] | – | – | 100% | 95%
CN1CCCCC1C(=O)N1CC[C@@](O)(c2ccccc2)[C@@H]2CCCC[C@@H]21 (mixture of isomers) | 56 nM | > 17000 nM | 100% | –
O=C(C1CNCCN1)N1CC[C@@](O)(c2ccccc2)[C@@H]2CCCC[C@@H]21 (mixture of isomers) | 62 nM | > 17000 nM | 91% | –
CN1CC(C(=O)N2CC[C@@](O)(c3ccccc3)[C@@H]3CCCC[C@@H]32)CCC1=O (mixture of isomers) | 135 nM | > 17000 nM | 99% | –
O=C1CC(C(=O)N2CC[C@@](O)(c3ccccc3)[C@@H]3CCCC[C@@H]32)CN1 (mixture of isomers) | 3470 nM | > 17000 nM | 89% | –
O=C1CCC(C(=O)N2CC[C@@](O)(c3ccccc3)[C@@H]3CCCC[C@@H]32)N1 (mixture of isomers) | 193 nM | > 17000 nM | 102% | –
O=C(c1ccc(OCC(F)(F)F)nc1)N1CC[C@@](O)(c2ccccc2)[C@@H]2CCCC[C@@H]21 (racemic) | 16 nM | > 17000 nM | 100% | –
O=C(c1ccc(C2CC2)nc1)N1CC[C@@](O)(c2ccccc2)[C@@H]2CCCC[C@@H]21 (racemic) | 12 nM | > 17000 nM | 96% | –
CN1CCC(C(=O)N2CC[C@@](O)(c3ccccc3)[C@@H]3CCCC[C@@H]32)CC1 (racemic) | 395 nM | > 17000 nM | 98% | –
O=C([C@@H]1C[C@@H](O)CCN1)N1CC[C@@](O)(c2ccccc2)[C@@H]2CCCC[C@@H]21 (racemic) | 2180 nM | > 17000 nM | 87% | –
O=C(c1ncccn1)N1CC[C@@](O)(c2ccccc2)[C@@H]2CCCC[C@@H]21 (racemic) | 29 nM | > 17000 nM | 101% | –
O=C(c1ccc(C(F)(F)F)nc1)N1CC[C@@](O)(c2ccccc2)[C@@H]2CCCC[C@@H]21 (racemic) | 12 nM | > 17000 nM | 96% | –
O=C(c1cn(CC(F)(F)F)cn1)N1CC[C@@](O)(c2ccccc2)[C@@H]2CCCC[C@@H]21 (racemic) | 26 nM | > 17000 nM | 104% | –
O=C(c1cccc2[nH]ncc12)N1CCC(O)(c2ccccc2)[C@@H]2CCCC[C@@H]21 (single isomer, unassigned) [listing 1 of 2 here] | 1.6 nM | > 17000 nM | – | –
O=C(c1cccc2[nH]ncc12)N1CCC(O)(c2ccccc2)[C@@H]2CCCC[C@@H]21 (single isomer, unassigned) [listing 2 of 2 here] | – | – | 100% | 28%
